Laboratory results published in ChEMBL document CHEMBL1641566, “N-(Pyridin-3-yl)benzamides as selective inhibitors of human aldosterone synthase (CYP11B2)” (Bioorg Med Chem Lett, 2011).

Assays:
[1] = target: T1, Cytochrome P450 11B2, mitochondrial (Homo sapiens, UniProt P19099); experiment: Inhibition of human aldosterone synthase expressed in chinese hamster V79 cells at 500 nM using 11-deoxycorticosterone as substrate; conditions: read-out: INH
T1 sequence (P19099 whole entry): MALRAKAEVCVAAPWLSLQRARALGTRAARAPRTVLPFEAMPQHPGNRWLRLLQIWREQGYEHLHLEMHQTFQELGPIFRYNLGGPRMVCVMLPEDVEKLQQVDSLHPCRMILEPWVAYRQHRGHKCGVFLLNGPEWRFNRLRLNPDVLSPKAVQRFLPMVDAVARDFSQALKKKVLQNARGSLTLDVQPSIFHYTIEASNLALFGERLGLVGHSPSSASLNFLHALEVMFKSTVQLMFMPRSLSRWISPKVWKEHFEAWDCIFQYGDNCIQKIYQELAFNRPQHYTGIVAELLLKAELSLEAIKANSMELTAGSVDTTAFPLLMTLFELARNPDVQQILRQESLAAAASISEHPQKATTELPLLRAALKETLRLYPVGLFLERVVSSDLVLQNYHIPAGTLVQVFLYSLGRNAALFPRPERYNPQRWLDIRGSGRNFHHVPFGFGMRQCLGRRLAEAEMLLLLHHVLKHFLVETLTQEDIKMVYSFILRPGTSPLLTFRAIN

[2] = target: T2, CYP11B1 (steroid-11beta-hydroxylase) (Homo sapiens, UniProt P15538); experiment: Inhibition of human steroid-11beta-hydroxylase expressed in chinese hamster V79 cells at 500 nM using 11-deoxycorticosterone as substrate
T2 sequence (P15538 whole entry): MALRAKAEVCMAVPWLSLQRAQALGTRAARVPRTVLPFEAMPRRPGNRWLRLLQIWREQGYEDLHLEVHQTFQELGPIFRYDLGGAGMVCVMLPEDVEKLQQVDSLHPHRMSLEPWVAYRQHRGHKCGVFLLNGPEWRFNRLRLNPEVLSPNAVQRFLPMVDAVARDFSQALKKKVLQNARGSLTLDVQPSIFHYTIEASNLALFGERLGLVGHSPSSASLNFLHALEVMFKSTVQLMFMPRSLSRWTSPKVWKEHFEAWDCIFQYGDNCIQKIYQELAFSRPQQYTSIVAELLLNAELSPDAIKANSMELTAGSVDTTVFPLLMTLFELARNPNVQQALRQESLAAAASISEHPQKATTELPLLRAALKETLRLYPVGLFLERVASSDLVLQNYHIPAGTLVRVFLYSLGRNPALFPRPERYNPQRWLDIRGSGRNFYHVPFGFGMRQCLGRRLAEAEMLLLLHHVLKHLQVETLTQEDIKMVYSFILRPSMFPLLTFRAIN

[3] = species: Homo sapiens; experiment: Selectivity ratio of IC50 for human steroid-11beta-hydroxylase to IC50 for human aldosterone synthase
[4] = target: T3, CYP19 (aromatase) (Homo sapiens, UniProt P11511); experiment: Inhibition of human placental CYP19 at 500 nM using androstenedione as substrate; conditions: human placental CYP19, probe androstenedione
T3 sequence (P11511 whole entry): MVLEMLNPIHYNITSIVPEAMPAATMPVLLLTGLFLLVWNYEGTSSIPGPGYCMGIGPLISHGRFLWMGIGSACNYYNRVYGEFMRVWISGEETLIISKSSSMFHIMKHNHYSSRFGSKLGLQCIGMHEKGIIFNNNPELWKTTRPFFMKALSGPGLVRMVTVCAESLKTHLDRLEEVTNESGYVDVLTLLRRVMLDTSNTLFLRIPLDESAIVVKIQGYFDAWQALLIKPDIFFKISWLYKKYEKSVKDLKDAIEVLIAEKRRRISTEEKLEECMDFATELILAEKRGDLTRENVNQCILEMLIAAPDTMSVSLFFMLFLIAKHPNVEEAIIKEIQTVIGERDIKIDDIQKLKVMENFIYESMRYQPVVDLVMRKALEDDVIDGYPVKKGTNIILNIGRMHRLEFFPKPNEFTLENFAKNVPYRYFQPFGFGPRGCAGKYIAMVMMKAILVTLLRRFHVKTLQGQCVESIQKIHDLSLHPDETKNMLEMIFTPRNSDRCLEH
How it was run: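 Human placental CYP19 as enzyme source; substrate androstenedione at 500 nM.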

[5] = target: T4, CYP17 (steroid 17-alpha-hydroxylase/17,20 lyase) (Homo sapiens, UniProt P05093); experiment: Inhibition of human CYP17 expressed in Escherichia coli at 2000 nM using progesterone as substrate; conditions: probe progesterone
T4 sequence (P05093 whole entry): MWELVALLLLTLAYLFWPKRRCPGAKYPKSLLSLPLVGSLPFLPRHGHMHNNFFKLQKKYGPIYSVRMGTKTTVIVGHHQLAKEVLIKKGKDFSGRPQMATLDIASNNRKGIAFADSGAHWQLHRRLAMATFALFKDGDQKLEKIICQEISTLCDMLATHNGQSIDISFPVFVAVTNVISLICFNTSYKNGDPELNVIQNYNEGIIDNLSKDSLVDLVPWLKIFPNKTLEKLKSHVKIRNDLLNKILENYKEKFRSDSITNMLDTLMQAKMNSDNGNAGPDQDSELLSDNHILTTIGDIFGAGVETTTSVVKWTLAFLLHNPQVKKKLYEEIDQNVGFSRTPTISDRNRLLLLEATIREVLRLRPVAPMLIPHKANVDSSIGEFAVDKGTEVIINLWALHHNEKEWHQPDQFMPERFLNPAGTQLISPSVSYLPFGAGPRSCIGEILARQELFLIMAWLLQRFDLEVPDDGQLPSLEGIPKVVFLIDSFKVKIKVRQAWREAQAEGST
How it was run: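 50,000 g sediment of homogenate from E. coli recombinantly expressing human CYP17; substrate progesterone at 25 µM; inhibitor tested at 2.0 µM.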

[6] = target: T1, Cytochrome P450 11B2, mitochondrial; experiment: Inhibition of human aldosterone synthase expressed in chinese hamster V79 cells using 11-deoxycorticosterone as substrate; assay type: cell-based
[7] = target: T5, Cytochrome P450 11B1, mitochondrial (Homo sapiens, UniProt P15538); experiment: Inhibition of human steroid-11beta-hydroxylase expressed in chinese hamster V79 cells using 11-deoxycorticosterone as substrate; assay type: cell-based
T5 sequence (P15538 whole entry): T2 sequence (P15538 whole entry)

| inhibition at 0.5 µM [1] [%] | inhibition at 0.5 µM ([2]; probe 11-deoxycorticosterone) [%] | Ratio IC50 [3] | inhibition at 0.5 µM [4] [%] | inhibition at 2 µM [5] [%] | inhibition at 0.5 µM ([2]; v79) [%] | IC50 [6] [µM] | IC50 [7] [µM] | SMILES |
| --- | --- | --- | --- | --- | --- | --- | --- | --- |
| 39 | 4 |  |  |  |  |  |  | O=C(Nc1cccnc1)c1ccncc1 |
| 81 |  | 96 | 0.2 | 0.2 | 9 | 0.078 | 7.5 | N#Cc1ccc(C(=O)Nc2cccnc2)cc1 |
| 8 | 3 |  |  |  |  |  |  | O=C(Nc1cccnc1)c1cccnc1 |
| 1 | 1 |  |  |  |  |  |  | O=C(Nc1cccnc1)c1ccc(C(F)(F)F)cc1 |
| 86 | 7 | 174 | 1.1 | 0.3 |  | 0.082 | 14.3 | O=C(Nc1cccnc1)c1ccc(F)cc1 |
| 30 | 2 |  |  |  |  |  |  | O=C(Nc1cccnc1)c1ccccc1 |
| 70 | 2 | 97 | 0 | 0.6 |  | 0.166 | 16.1 | O=C(Nc1cccnc1)c1cc(F)c(F)cc1F |
| 79 | 94 |  | 0 | 0 |  |  |  | CC(C)(C(=O)c1cccnc1)c1cccnc1 [METYRAPONE] |
| 88 | 5 | 157 | 0 | 1.3 |  | 0.065 | 10.2 | O=C(Nc1cccnc1)c1ccc(Cl)cc1 |
| 2 | 0.1 |  |  |  |  |  |  | COc1ccc(C(=O)Nc2cccnc2)cc1OC |
| 83 | 6 | 111 | 0.5 | 1 |  | 0.0535 | 5.92 | O=C(Nc1cccnc1)c1ccc(F)c(F)c1 |
| 19 | 0 |  |  |  |  |  |  | COc1ccc(C(=O)Nc2cccnc2)cc1 |
| 64 |  | 161 | 0.1 | 4.3 | 0 | 0.104 | 16.7 | O=C(Nc1cccnc1)c1ccc(Br)cc1 |
| 25 | 0 |  |  |  |  |  |  | Cc1ccc(C(=O)Nc2cccnc2)cc1 |
| 34 | 1 |  |  |  |  |  |  | O=C(Nc1cccnc1)c1ccccc1F |
| 29 | 0.4 |  |  |  |  |  |  | O=C(Nc1cccnc1)c1cncc(Br)c1 |
| 64 | 0 | 171 | 0 | 1 |  | 0.145 | 24.8 | O=C(Nc1cccnc1)c1ccc([N+](=O)[O-])cc1 |
| 6 | 0 |  |  |  |  |  |  | O=C(Nc1cccnc1)c1ccc(-c2ccccc2)cc1 |
|  | 91 |  |  |  |  |  |  | O=C1CCc2cc(-c3cncc4ccccc34)ccc2N1 |
| 26 | 0 |  |  |  |  |  |  | O=C(Nc1cccnc1)c1cccc(Cl)c1 |
| 51 | 4 |  |  |  |  |  |  | O=C(Nc1cccnc1)c1cccc(Cl)c1Cl |
| 3 | 3 |  |  |  |  |  |  | O=C(Nc1cccnc1)c1ccc(OC(F)(F)F)cc1 |
